Source: PubChem (several laboratories)
An excerpt weighted towards active compounds, which were near 5.1% of everything screened.
STAT1 act = STAT1 signaling activators, primary screen, cell-based, HTS, luciferase reporter; NIH 3T3 STAT1-luciferase reporter, IFN-gamma, luminescence; 100% = IFN-gamma alone, no compound; activation (% of control), % at 5.5 µM; 200,000 compounds, 2.6% hits; AID 932, 2007;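 active = activation above the screen-wide mean activation plus 3 SD, cut at about 130% in these data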;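 also: raw ratio to IFN-gamma control signal so 100% means no change and 0% no light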
NF-kB expr up = activators of NF-kB expression in neurons, primary screen, cell-based, HTS; 190,000 compounds, 1.6% hits; fold change at 12.5 µM; human neuronal cells, NF-kB reporter expression; stronger effect = higher value; in the data active = fold change above about 3.3
STAT1 blocker = STAT1 signaling inhibitors, primary screen, cell-based, HTS, luciferase reporter. AID 920, 2007. NIH 3T3 STAT1-luciferase reporter, IFN-gamma, luminescence. inhibition, % at 5.5 µM. 200,000 compounds, 0.35% hits;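 active = inhibition above a set limit, the mean inhibition across all tested compounds plus 3 SD, cut at about 34% in these data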;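 also: 0% = IFN-gamma with DMSO and 100% = IFN-gamma with 300 µM nifuroxazide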
APP 5'UTR act = activators of APP 5'UTR luciferase reporter, primary screen, SH-SY5Y cells. activation, % at 2 µM. SH-SY5Y APP 5'UTR luciferase reporter, luminescence; zero percent = DMSO vehicle wells. 190,000 compounds, 1% hits;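 active = activation above a set limit, based on mean plus 3 SD of controls, cut at about 140% in these data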
STAT3 blocker = IL-6 driven STAT3 reporter inhibitors, primary screen, U3A cells, luciferase, luminescence, MLSCN library; IL-6 STAT3-luciferase reporter; host cell line lacks STAT1; inhibition, % at 5.5 µM; 190,000 compounds, 0.89% hits;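 active = inhibition above the mean inhibition across all screened compounds plus 3 SD, cut at about 44% in these data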;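 also: 0% = DMSO only wells and 100% = 100 µM nifuroxazide control wells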
STAT3 activator = IL-6 driven STAT3 reporter potentiators, primary screen, U3A cells, luciferase, luminescence, MLSCN library; IL-6 STAT3-luciferase reporter; 100% = signal with IL-6 EC80 alone; activation (% of control), % at 5.6 µM; 190,000 compounds, 0.91% hits; AID 871, 2007;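 active = activation above the screen-wide mean of compound activation plus 3 SD, cut at about 130% in these data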;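 also: 0% = background luminescence of wells with medium and substrate only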
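Test system: Human STAT1-deficient U3A cells with stable STAT3-luciferase reporter | Also added: Interleukin-6, 33 ng/mL | Timing: Compound pre-incubation 1 h before IL-6, then 6 h stimulation at 37 °C | Technique: Luciferase reporter luminescence | Read-out: Percent of IL-6-only median luminescence | Benchmarks: IL-6-only wells as 100% reference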
Active calls of the source: *; · = no result shown.

SMILES	STAT1 act	NF-kB expr up	STAT1 blocker	APP 5'UTR act	STAT3 blocker	STAT3 activator
CCN(C(=O)Cc1ccc(Br)cc1)C1CCCCC1	103	1	-3	19	-11	108
CC(C)[C@H](NC(N)=O)C(=O)Nc1cccc([N+](=O)[O-])c1	93	1.2	7	-3	-1	104
C=CCOc1c(Br)cc(/C=N/Nc2ccc(C(=O)O)cc2)cc1OCC	124	2.1	-27	104	8	96
CCn1c2ccccc2c2cc(NC(=O)CSc3nccc(=O)[nH]3)ccc21	100	0.78	-1	3	-4	105
Cc1cc(C(=O)CN2CCCCC2)c(C)n1-c1ccc(F)cc1	130*	1.2	-34	29	-15	109
CN(CC(=O)N1CCc2ccccc21)S(=O)(=O)c1cccs1	130*	1.8	-32	11	-10	116
C(=N\n1cnnc1)/c1nc2ccccc2[nH]1	104	0.92	-4	0	-9	108
CCC(CC)NC(=O)COc1ccc(OC)cc1C=O	104	1	-5	4	-9	109
O=C(NCc1ccccn1)Nc1cccc(Cl)c1	133*	3.7*	-34	72	-11	115
Cc1cc(/C=C(\C#N)C(=O)NCc2ccco2)c(C)n1-c1ccc(C(=O)O)cc1	96	1.2	4	-22	10	99
Clc1ccc(-c2nc3n(n2)Cc2ccccc2-3)cc1	150*	6.1*	-42	139*	8	96
CC(C)c1nnc(NC(=O)CCC(=O)N2CCN(C3c4ccccc4-c4ccccc43)CC2)s1	95	1.1	6	-7	1	99
Oc1cccc(-c2nc3ccc4ccccc4c3c3c2CCC3)c1	142*	3.8*	-45	88	-17	114
COc1ccc(-c2nc3c4ccccc4ccn3c2C=O)cc1	96	1.2	5	14	-14	114
c1ccc2c(c1)nc(NC1CCCCC1)c1nncn12	113	0.68	-14	-8	-37	136*
Clc1ccc(-c2ccnc(-n3cccc3)n2)s1	98	1.2	1	13	-26	131
CN(c1cccc(NC(=O)c2ccc(C(C)(C)C)cc2)c1)S(C)(=O)=O	138*	2	-44	91	11	94
O=C(COC(=O)c1cc(S(=O)(=O)N2CCCCC2)ccc1N1CCOCC1)NC1CCCCC1	105	0.78	-5	11	4	105
COc1cc(C(=O)Nc2ccc3c(c2)OCCO3)ccc1OC(C)C	122	2	-24	46	3	100
CCN(CC)CCCN(C(=O)c1cccs1)c1nc(-c2ccc(OC)cc2)cs1	105	0.89	-6	5	0	102
c1ccc2sc(NC3=NCN(CCN4CCOCC4)CN3)nc2c1	96	0.97	2	4	13	91
CCOC(=O)c1sc(N)c(C(=O)Nc2ccccc2)c1C	120	1.7	-24	64	9	96
O=C(Nc1nc2ccccc2[nH]1)c1cc2ccccc2o1	121	5.5*	-22	263*	26	80
O=C(COc1cccc(Cl)c1)Nc1ccc2c(c1)CCC2	97	1.2	4	19	-1	99
O=C(NC1CC1)c1ccc(-n2cccc2)cc1	114	1.1	-17	13	21	87
SMILES	STAT1 act	NF-kB expr up	STAT1 blocker	APP 5'UTR act	STAT3 blocker	STAT3 activator
Cc1cc(C(=O)CSc2nnnn2-c2ccccc2)c(C)n1CC1CCCO1 (configuration not stated)	139*	0.94	-43	8	0	105
Clc1cccc(Cl)c1/C=C/c1nc2ccccc2[nH]1	143*	7.2*	-47	164*	-23	128
Cc1ccc(/C(N)=N/OC(=O)c2ccco2)cc1	94	5.2*	6	162*	31	77
CCCCN1C(=O)C(=O)N(c2ccccc2)C1=S	135*	3.4*	-40	87	2	101
COc1ccccc1-c1nc(-c2ccccc2)[nH]c(=O)c1C#N	103	1.2	-5	-26	5	99
CC(=O)c1cc(C#N)c(N2CCOCC2)nc1C	88	1.3	12	4	10	98
COc1ccc(NC(=O)c2cc3ccccc3o2)cc1	146*	5.3*	-48	138*	1	105
Brc1ccc(OCc2cn3ccccc3n2)cc1	147*	4.6*	-50	140*	38	73
Oc1[nH]c2ccccc2c1N=Nc1ccc(F)cc1	144*	1.7	-50	46	-27	119
CCCCN1CCc2c([nH]c3c(C)cccc23)C1=O	128	3.5*	-32	87	3	103
O=C(Nc1ccc(F)cc1F)c1cc2nc3c(c(C(F)(F)F)n2n1)CCCC3	105	0.45	-5	173*	0	100
Cn1c(-c2ccc(F)cc2)cnc1SCC(=O)N1CCCCC1	138*	3.9*	-42	123	34	72
CC(=O)c1cccc(Nc2nc(-c3cccc([N+](=O)[O-])c3)cs2)c1	131*	1.5	-46	1	7	102
Cn1c(N)c(C(=O)COC(=O)C2CCCN2C(=O)c2cccs2)c(=O)n(C)c1=O (configuration not stated)	97	1	2	9	1	100
O=C(CNC(=O)c1ccccc1F)OCc1nc2ccccc2s1	118	1	-21	13	-31	130
COC(=O)c1nc2ccccn2c1F	102	1.1	-2	14	-3	105
O=C(CSc1nnc(-c2ccccc2Cl)o1)Nc1ccccn1	117	2.3	-21	129	13	94
CCCc1nc2oc3cc(OC)ccc3c(=O)c2c(=O)n1Cc1ccco1	102	1.4	-2	-7	21	87
O=C(Nc1ccccc1F)c1ccc([N+](=O)[O-])s1	98	3.5*	2	13	5	97
CCC(=O)Nc1cc2nn(-c3ccccc3)nc2cc1Cl	144*	2.7	-48	116	27	82
COC(=O)C1=C(C)Nc2nc(SCc3ccccc3)[nH]c(=O)c2C1c1cccs1 (configuration not stated)	93	0.95	8	-11	-3	103
Cc1cc(C)cc(N(CC(=O)Nc2ccccc2C(=O)N2CCOCC2)S(C)(=O)=O)c1	100	1.2	0	12	1	98
COc1ccc(-c2cc(C(=O)NC(C)C)no2)cc1	144*	3.7*	-43	106	10	92
O=c1c2cc(N3CCOCC3)ccc2[nH]c(=S)n1CCc1ccccc1	132*	1.8	-36	14	30	82
O=C(Cn1cnc2ccccc2c1=O)Nc1ccc2c(c1)OCCO2	130*	1.1	-33	94	0	107
CC(=O)CSc1nc2ccccc2o1	106	1.6	-6	27	2	101
